{"data": "Published values collected from several papers", "DHFR": "Dihydrofolate reductase (DHFR, Homo sapiens, UniProt P00374)", "Tmem97": "Sigma intracellular receptor 2 (Tmem97, Rattus norvegicus, UniProt Q5U3Y7)", "note": "Lines come from different studies, so protocols differ."}
{"SMILES": "Cc1cc([C@@H](C)Nc2ccccc2C(=O)O)c2nc(N3CCC(F)(F)CC3)c(C#N)c(=O)n2c1", "target": "Serine/threonine-protein kinase PLK1 (PLK1, Homo sapiens, UniProt P53350)", "read-out": "binding", "method": "competition with immobilised ligand", "tested at": "1 µM", "endpoint": "remaining binding", "result": "100%"}
{"SMILES": "S=C(NN=Cc1ccc(N2CCCCC2)cc1)Nc1ccccc1", "target": "DHFR", "read-out": "enzyme activity", "mode": "inhibitor", "tested at": "500 µM", "endpoint": "inhibition", "result": "90.1%"}
{"SMILES": "COc1cc([C@@H]2c3cc4c(cc3[C@@H](O[C@@H]3O[C@@H]5CO[C@@H](C)O[C@H]5[C@H](O)[C@H]3O)[C@H]3COC(=O)[C@H]23)OCO4)cc(OC)c1O", "target": "DNA topoisomerase 2-alpha (TOP2A, Homo sapiens, UniProt P11388)", "read-out": "enzyme activity", "mode": "inhibitor", "tested at": "7.8 µM", "endpoint": "inhibition", "result": "89.5%"}
{"SMILES": "COc1ccc(CN2C[C@](C)(O)[C@@H]3C[C@H]2[C@@H](C)c2nc4ccccc4c(-c4ccccc4)c23)cc1", "target": "Tmem97", "read-out": "ligand displacement", "method": "radioligand", "tested at": "1 µM", "endpoint": "inhibition", "result": "0%"}
{"SMILES": "CNc1ncc2c(/C=C/C(=O)N3CCC(OC)CC3)nn(Cc3cccc(C(F)(F)F)c3)c2n1", "target": "Mitogen-activated protein kinase kinase kinase 8 (MAP3K8, Homo sapiens, UniProt P41279)", "read-out": "enzyme activity", "mode": "inhibitor", "method": "radiometric", "tested at": "1 µM", "endpoint": "remaining activity", "result": "112%"}
{"SMILES": "Cc1ccc(NC(=S)NN=Cc2ccc(N3CCCCC3)cc2)cc1", "target": "DHFR", "read-out": "enzyme activity", "mode": "inhibitor", "tested at": "500 µM", "endpoint": "inhibition", "result": "84.4%"}
{"SMILES": "C=CC(=O)N1CCC(COCC(=O)N2CCN(c3nc(-c4cnc(N)nc4C(F)F)nc(N4CCOC[C@@H]4C)n3)CC2)CC1", "target": "Calcium/calmodulin-dependent protein kinase type II subunit alpha (CAMK2A, Homo sapiens, UniProt Q9UQM7)", "read-out": "binding", "method": "competition with immobilised ligand", "tested at": "1 µM", "endpoint": "remaining binding", "result": "100%"}
{"SMILES": "O=[N+]([O-])c1ccc(NC(=S)NN=Cc2ccc(N3CCCCC3)cc2)cc1", "target": "DHFR", "read-out": "enzyme activity", "mode": "inhibitor", "tested at": "500 µM", "endpoint": "inhibition", "result": "90.6%"}
{"SMILES": "C[C@H]1C(=O)/C(=C/c2ccccc2)[C@H]2C[C@@H]1N(Cc1ccccc1)C[C@@]2(C)O", "target": "Tmem97", "read-out": "ligand displacement", "method": "radioligand", "tested at": "1 µM", "endpoint": "inhibition", "result": "0%"}
{"SMILES": "S=C(NN=Cc1ccc(N2CCCCC2)cc1)Nc1c(Cl)cccc1Cl", "target": "DHFR", "read-out": "enzyme activity", "mode": "inhibitor", "tested at": "500 µM", "endpoint": "inhibition", "result": "83.2%"}
{"SMILES": "COc1cc(-c2cncc3c2CN(C)Cc2cc(N4CCNCC4)ccc2-3)cc(OC)c1OC", "target": "MAPK/MAK/MRK overlapping kinase (MOK, Homo sapiens, UniProt Q9UQ07)", "read-out": "enzyme activity", "mode": "inhibitor", "tested at": "1 µM", "endpoint": "remaining activity", "result": "103%"}
{"SMILES": "CC(C)OC(=O)CNc1cccc(CN(Cc2ccc(-n3cccn3)cc2)S(=O)(=O)c2cccnc2)n1", "target": "Rho-associated protein kinase 1 (ROCK1, Homo sapiens, UniProt Q13464)", "read-out": "enzyme activity", "mode": "inhibitor", "tested at": "10 µM", "endpoint": "inhibition", "result": "≥ 50%"}
